In data set [1] the test system is Rattus norvegicus. Nature of the data set: Antihypertensive activity in Norwegian albino rat assessed as inhibition of DOCA salt-induced diastolic blood pressure at 10 mg/kg, po after 180 mins by invasive carotid artery cannulation method. It is filed as functional. Particulars: 3 h. In short, it runs like this: (§1)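 Male rats (200–250 g), uninephrectomized and given DOCA s.c. (30–50 mg/kg/week) with 1% NaCl drinking water. Anesthetized with pentobarbital (35 mg/kg i.p.); left carotid artery cannulated and exteriorized. After recovery and a baseline reading, compound given orally by feeding needle. Diastolic pressure recorded via transducer at 15, 30, 60, 120 and 180 min. Mean ± S.E.M.; repeated-measures ANOVA.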

Data set [2] deals with Rattus norvegicus. The data set can be described thus: Antihypertensive activity in Norwegian albino rat assessed as inhibition of DOCA salt-induced systolic blood pressure at 10 mg/kg, po after 120 mins by non-invasive tail-cuff method. The settings on record: Artery, 2 h. The format is functional. In short, it runs like this: (§2)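 Male rats (200–250 g), uninephrectomized under pentobarbital (50 mg/kg i.p.); one week later DOCA s.c. 30–50 mg/kg/week, with 1% w/v NaCl in drinking water. Groups of six, trained in restrainer, tail warmed at 33–34 °C. Compound in 0.5% CMC, 10 mg/kg orally. Systolic pressure read by tail-cuff before dosing and from 1 h after; three readings averaged. ANOVA.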

In data set [3] the test system is Rattus norvegicus. The data set can be described thus: Antihypertensive activity in Norwegian albino rat assessed as inhibition of DOCA salt-induced systolic blood pressure at 10 mg/kg, po after 180 mins by non-invasive tail-cuff method. Particulars: Artery, 3 h. It is filed as functional. The method in brief:
as §2

The subject of data set [4] is Rattus norvegicus. The data set can be described thus: Antihypertensive activity in Norwegian albino rat assessed as inhibition of DOCA salt-induced diastolic blood pressure at 10 mg/kg, po after 15 mins by invasive carotid artery cannulation method. It is filed as functional. Particulars: 0.25 h. The method in brief:
as §1

The test system of data set [5] is Rattus norvegicus. Nature of the data set: Antihypertensive activity in Norwegian albino rat assessed as inhibition of DOCA salt-induced systolic blood pressure at 10 mg/kg, po after 15 mins by non-invasive tail-cuff method. It is filed as functional. The settings on record: Artery, 0.25 h.
Data set [6] has as its system Rattus norvegicus. Nature of the data set: Antihypertensive activity in Norwegian albino rat assessed as inhibition of DOCA salt-induced systolic blood pressure at 10 mg/kg, po after 240 mins by non-invasive tail-cuff method. The format is functional. The settings on record: Artery, 4 h. The method in brief: as §2
The test system of data set [7] is Rattus norvegicus. Nature of the data set: Antihypertensive activity in Norwegian albino rat assessed as inhibition of DOCA salt-induced diastolic blood pressure at 10 mg/kg, po after 30 mins by invasive carotid artery cannulation method. The format is functional. The settings on record: 0.5 h. In short, it runs like this: as §1
Data set [8] has as its system Rattus norvegicus. Nature of the data set: Antiinflammatory activity in Norwegian albino rat assessed as inhibition of carrageenan-induced paw edema at 100 mg/kg, po after administered 60 mins prior to carrageenan-challenge measured after 5 hrs. The format is functional. The method in brief:
(§3)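 Compound given orally as 100 mg/kg suspension in 0.5% CMC. 60 min later, carrageenan injected sub-plantar into the left hind paw. Paw volume measured within 30 s of injection, then at 1–5 h. % inhibition = [1−(Dt/Dc)]×100, where Dt and Dc are mean relative paw-volume changes in test and control. ANOVA.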

Data set [9] relates to Rattus norvegicus. Nature of the data set: Antiinflammatory activity in Norwegian albino rat assessed as inhibition of carrageenan-induced paw edema at 100 mg/kg, po after administered 60 mins prior to carrageenan-challenge measured after 3 hrs. The format is functional. In short, it runs like this: as §3
Data set [10] deals with Rattus norvegicus. Nature of the data set: Antihypertensive activity in Norwegian albino rat assessed as inhibition of DOCA salt-induced systolic blood pressure at 10 mg/kg, po after 300 mins by non-invasive tail-cuff method. The format is functional. Particulars: Artery, 5 h. The method in brief: as §2
Data set [11] deals with Rattus norvegicus. The data set can be described thus: Antiinflammatory activity in Norwegian albino rat assessed as inhibition of carrageenan-induced paw edema at 100 mg/kg, po after administered 60 mins prior to carrageenan-challenge measured after 1 hr. The format is functional. In short, it runs like this: as §3
(In the carrageenan paw model, swelling and tenderness develop within hours.)

In data set [12] the test system is Rattus norvegicus. The data set can be described thus: Antihypertensive activity in Norwegian albino rat assessed as inhibition of DOCA salt-induced systolic blood pressure at 10 mg/kg, po after 360 mins by non-invasive tail-cuff method. It is filed as functional. The settings on record: Artery, 6 h. The method in brief:
as §2

Data set [13] deals with Rattus norvegicus. The data set can be described thus: Antihypertensive activity in Norwegian albino rat assessed as inhibition of DOCA salt-induced systolic blood pressure at 10 mg/kg, po after 30 mins by non-invasive tail-cuff method. Particulars: Artery, 0.5 h. It is filed as functional.
Data set [14] concerns Rattus norvegicus. Nature of the data set: Antihypertensive activity in Norwegian albino rat assessed as inhibition of DOCA salt-induced systolic blood pressure at 10 mg/kg, po after 60 mins by non-invasive tail-cuff method. The settings on record: Artery, 1 h. It is filed as functional. In short, it runs like this:
as §2

For data set [15], the system named is Rattus norvegicus. Nature of the data set: Antihypertensive activity in Norwegian albino rat assessed as inhibition of DOCA salt-induced systolic blood pressure at 10 mg/kg, po after 480 mins by non-invasive tail-cuff method. The settings on record: Artery, 8 h. The format is functional. The method in brief: as §2
Data set [16] relates to Rattus norvegicus. The data set can be described thus: Antihypertensive activity in Norwegian albino rat assessed as inhibition of DOCA salt-induced systolic blood pressure at 10 mg/kg, po after 420 mins by non-invasive tail-cuff method. The format is functional. The settings on record: Artery, 7 h. The method in brief:
as §2

Data set [17] deals with Mus musculus. Nature of the data set: Analgesic activity against acetic acid-induced writhing in Swiss albino mouse assessed as protection at 20 mg/kg, po. It is filed as functional. The method in brief: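 Swiss albino mice (25–30 g), six per group, habituated 30 min individually in the test cage. Compound in 1% CMC given p.o. at 20 mg/kg. 1 h later, acetic acid injected i.p.; writhes (arching of back, body elongation, hind-limb extension) counted 5–15 min after injection. % inhibition = (n−n′)/n×100, where n and n′ are mean writhes in control and test.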
Background: In writhing tests, fewer writhes than in controls are read as antinociception.

Data set [18] deals with Rattus norvegicus. Nature of the data set: Antihypertensive activity in Norwegian albino rat assessed as inhibition of DOCA salt-induced diastolic blood pressure at 10 mg/kg, po after 120 mins by invasive carotid artery cannulation method. It is filed as functional. The settings on record: 2 h. In short, it runs like this: as §1
For data set [19], the system named is Rattus norvegicus. Nature of the data set: Gastrointestinal toxicity in albino rat assessed as ulcerogenic index at 50 mg/kg, po. The format is organism-based. On the set-up: dose 50 mg/kg, route oral. The settings on record: in vivo. The method in brief: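 Albino rats (150–200 g), six per group, food but not water withheld 24 h. Compound given p.o. at 50 mg/kg; controls received 1% methyl cellulose. Rats fed 17 h, then killed; stomach opened along greater curvature and examined under 4× magnifier. Lesions scored as large (>2 mm), small (1–2 mm) or punctiform (<1 mm). Severity index = treated mean score minus control mean score.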

Data set [20] deals with Rattus norvegicus. The data set can be described thus: Antihypertensive activity in Norwegian albino rat assessed as inhibition of DOCA salt-induced diastolic blood pressure at 10 mg/kg, po after 60 mins by invasive carotid artery cannulation method. Particulars: 1 h. The format is functional. In short, it runs like this:
as §1

The subject of data set [21] is Rattus norvegicus. The data set can be described thus: Antihypertensive activity in Norwegian albino rat assessed as inhibition of DOCA salt-induced diastolic blood pressure at 10 mg/kg, po after 240 mins by invasive carotid artery cannulation method. It is filed as functional. Particulars: 4 h.

Broadly, the inhibition in vivo is the share of the control response that was lost under treatment. Turning to `CCOC(=O)C1=C(C)NC(OC)N(CC(=O)c2ccc(Cl)cc2)C1c1ccccc1` (configuration not stated), the inhibition in vivo at 10 mg/kg turned out to be 37.8% in [1]; 20.5% in data set [2]; 28% in data set [3]; 2.35% in [4]; 0.7% in [5]; 36.7% in data set [6]. For the same compound, the inhibition in vivo at 10 mg/kg in data set [7] was found to be 9.99%; in [10], 38.2%; in data set [12], 41.5%; in data set [13], 6.49%; in data set [14], 13.8%; in data set [15], 46.5%. The inhibition in vivo at 10 mg/kg in [16] was 45%; in [18] it was 30.1%; in data set [20], 23%; in [21], 47.8%. The inhibition in vivo at 100 mg/kg is 42% in data set [8], 38.4% in [9] and 36.6% in data set [11]. In addition, in [17], the Activity worked out at 41.66%. Further, the UI in [19] came to 0.45.

As for `CCOC(=O)C1=C(C)NC(OC)N(CC(=O)c2ccc(OC)cc2)C1c1ccc(C)cc1` (configuration not stated), the inhibition in vivo at 10 mg/kg in data set [1] came to 37.6%; in [2] it was 24%; in data set [3] it was 28.1%; in [4], 3.12%; in [5], 1.82%; in [6] it was 36.9%. The inhibition in vivo at 10 mg/kg was 11.5% in [7]; 39.6% in data set [10]; 42% in data set [12]; 11.1% in data set [13]; 14.7% in data set [14]; 46.3% in data set [15]. Moreover, the inhibition in vivo at 10 mg/kg stood at 44% in data set [16], 30% in data set [18], 22.5% in data set [20] and 47.9% in data set [21]. The values for the inhibition in vivo at 100 mg/kg in [8], in [9] and in data set [11] were 42%, 39.8% and 38.8%, respectively. Also, the Activity in data set [17] is on record as 43.33%. For the same compound, the UI in data set [19] amounted to 0.56.

The record behind these values is ChEMBL document CHEMBL1153580, “Synthesis and pharmacological investigation of 3-(substituted 1-phenylethanone)-4-(substituted phenyl)-1, 2, 3, 4-tetrahydropyrimidine-5-carboxylates” (Eur J Med Chem, 2009).
